F508del corr: F508del CFTR correction, initial screen, CFBE line, single point | CFBE cells, YFP halide quenching; stimulated with forskolin plus potentiator P3; % fluorescence drop versus neutral controls | AID 720511, 2013 | activity (quench increase), % at 7.58 µM | actives 0.36% (n = 350,000);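 active = mean added fluorescence quench of at least 8% versus neutral control, with both replicates also reaching 8%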;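 also: cells transiently co-express mutant CFTR-F508del with the halide-sensitive YFP; corrector assay measuring rescue of mutant channel to the surface after 24 h compound exposure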
MC4R ag barr: MC4R agonists recruiting beta-arrestin, primary screen, cell-based, luminescence, agonist arm of biased-ligand search; activation, % at 8.9 µM; actives 0.98% (n = 360,000); U2OS MC4R beta-arrestin complementation; percent of melanotan II response, DMSO zero; AID 540308, 2011; Melanocortin receptor 4 (Homo sapiens), P32245;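 active = activation above a per-plate cutoff, the mean activation of sample wells on that plate plus 3 SD, cut at about 8% in these data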
Target sequence (P32245 whole entry, looked up): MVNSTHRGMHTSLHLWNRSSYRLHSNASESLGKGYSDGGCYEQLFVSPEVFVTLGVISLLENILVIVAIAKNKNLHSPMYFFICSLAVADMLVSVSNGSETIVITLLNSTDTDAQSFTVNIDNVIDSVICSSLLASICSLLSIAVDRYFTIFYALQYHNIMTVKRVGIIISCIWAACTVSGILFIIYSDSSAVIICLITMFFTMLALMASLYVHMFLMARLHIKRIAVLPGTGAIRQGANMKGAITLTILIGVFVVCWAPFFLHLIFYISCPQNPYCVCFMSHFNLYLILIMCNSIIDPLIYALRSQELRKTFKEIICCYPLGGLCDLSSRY
SMARCA2 act: SMARCA2 (BRM) function activators, primary screen, cell-based, luminescence, high throughput; AID 652017, 2013; actives 1% (n = 370,000); activation, % at 9.1 µM; MG213 cells, MMTV-luciferase reporter, dexamethasone, overnight; in the data active = activation above about 7.8%;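 also: 0% = vehicle wells and 100% = reference activator wells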
MC4R antagonist: MC4R antagonists of cAMP signaling, primary screen, cell-based, TR-FRET, antagonist arm of biased-ligand search; MC4R-expressing cells, MTII-stimulated cAMP, LANCE TR-FRET; actives 0.48% (n = 360,000); Melanocortin receptor 4 (Homo sapiens), P32245; inhibition, % at 6.5 µM;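 active = inhibition above its plate's cutoff, the mean of tested wells on that plate plus 3 SD, cut at about 29% in these data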;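 also: 0% = Melanotan II alone and 100% = Melanotan II plus saturating MCL0020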
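Assay system: U2OS cells stably expressing human melanocortin 4 receptor (MC4R) / Dosing: 6.5 µM / Timing: compound 30 min, challenge 1 h, detection 1 h / Measured by: Eu-cAMP/anti-cAMP TR-FRET, emission 671 nm / Replicates: singlicate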
* marks the source's active call; other numbers are inactive results; nt = no result shown. Rows were chosen to be rich in hits. Some 2.1% of all compounds tested hit in one or more screens of this group.

SMILES	F508del corr	MC4R ag barr	SMARCA2 act	MC4R antagonist
CN(C)C(=O)c1cccc(-c2cnc3c(NC=O)cc(-c4ccccc4N(C)C)cn23)c1	0	9.2*	-2	-33
O=C(O)COc1ccc(/C=C/C(=O)c2ccc(C3CCCCC3)cc2)cc1	-1	8.8*	4	-9
C[C@@H]1CCCCO[C@H](CN(C)S(C)(=O)=O)[C@H](C)CN([C@@H](C)CO)C(=O)c2cc(NC(=O)c3ccncc3)ccc2O1	-3	nt	nt	nt
COc1cccc(-c2cc(NC=O)c3ncc(-c4ccc(C(C)=O)cc4)n3c2)c1	4	8.4*	-2	2
CC(CN1C(C)CCCC1C)OC(=O)c1cccc(F)c1 (configuration not stated)	0	-1	-1	5
Cc1ccc(-c2ccc3c(c2)O[C@H](CN(C)C(=O)Nc2ccc(F)cc2)[C@@H](C)CN([C@@H](C)CO)S3(=O)=O)cc1	12*	nt	nt	nt
CC1(S(=O)(=O)O)CC(=O)c2ccccc2C1=O (configuration not stated)	8.1*	1	-3	-4
COc1ccc(C2NC(=S)NC3=C2CCCC3=C2SCCS2)cc1 (configuration not stated)	11*	0	-5	-2
COc1ccc(CN(C)C(=O)CNC(=O)Cc2cccc3ccccc23)c(OC)c1OC	0	-2	-3	8
COCc1cn(CC[C@@H]2CC[C@@H](NC(=O)CCN3CCCCC3)[C@H](CO)O2)nn1	-3	nt	nt	nt
COc1ccc(OC)c(Cc2nnc(CCC(=O)N3CCN(C4CCCC4)CC3)o2)c1	2	0	7.8*	19
CCOc1ccc2nc(NCCNC(=O)Nc3ccccc3)c(C#N)cc2c1	nt	9.6*	0	-3
Cc1ccc(-c2ccc3c(c2)O[C@@H](CN(C)C(=O)Nc2ccc(F)cc2)[C@@H](C)CN([C@@H](C)CO)S3(=O)=O)cc1	8.5*	nt	nt	nt
O=C(c1ccccc1F)N1C[C@H]2[C@@H](c3ccccc31)[C@H](CO)N2C(=O)c1cccnc1	-1	nt	nt	nt
O=[N+]([O-])c1ccc(/C=C/c2ccncc2)cc1	-2	-1	7.9*	9
CCC(=O)N(C)C[C@H]1Oc2cc(C#CC3(O)CCCC3)ccc2S(=O)(=O)N([C@H](C)CO)C[C@@H]1C	2	nt	nt	nt
CC1Cc2ccccc2N1S(=O)(=O)c1cccc(C(=O)N2CCN(c3ncccn3)CC2)c1 (configuration not stated)	8.5*	1	1	-6
Cc1ccc(NC(=O)Cn2cnc3ccccc32)cc1C	nt	-2	-2	4
OCC1(Cc2ccc(F)cc2F)CCCN(CCCc2ccccc2)C1 (configuration not stated)	-10	9.5*	-2	19
COc1ccc([N+](=O)[O-])cc1Nc1c2ccccc2nc2ccccc12	13*	0	-4	-18
Cc1cc(C)cc(NC(=O)CSc2nc(CSc3ccc(Cl)cc3)cc(=O)[nH]2)c1	0	8.6*	-4	5
O=C(C[C@@H]1CC[C@@H](NC(=O)C2CCOCC2)[C@H](CO)O1)Nc1ccccc1	1	nt	nt	nt
Cc1cc(=O)oc2ccc(OCc3ccccc3)cc12	-2	2	4	0
O=C(/C=C/c1ccccc1)NC(=S)Nc1ccc(N2CCOCC2)cc1	nt	14*	-2	6
COc1cccc(NC(=O)Nc2nc(-c3ccc(OC)c(OC)c3)cs2)c1	4	19*	-7	3
SMILES	F508del corr	MC4R ag barr	SMARCA2 act	MC4R antagonist
O=C1C=CC(=O)N1c1ccc2c(c1)C(NC(=O)C(F)(F)F)c1ccccc1-2 (configuration not stated)	-5	-4	-3	71*
O=C1c2ccc3c4c(ccc(c24)C(=O)N1CCCCO)C(=O)N(CCCCO)C3=O	18*	-5	-8	-25
N#C/C(=C\c1cn(Cc2ccc(F)cc2)c2ccccc12)C(=O)NCc1ccco1	nt	9.1*	-3	5
CCN(CC)CCCNC(=O)C(C)n1nc(C)c2sc3ccccc3c2c1=O (configuration not stated)	nt	0	-3	0
O=C(Cc1ccccc1)N1CC2(C1)[C@@H](c1ccccc1)[C@@H](CO)N2C(=O)Cc1ccccc1	1	nt	nt	nt
COc1ccc(S(=O)(=O)Nc2ccc3c(c2)C(=O)N([C@@H](C)CO)C[C@H](C)[C@@H](CN(C)C(=O)CCC(F)(F)F)OCCCC[C@H](C)O3)cc1	2	nt	nt	nt
COc1ccc(N2CCN(C(=O)CSc3nnc(-c4cccnc4)n3-c3ccc(F)cc3)CC2)cc1	nt	-2	7.9*	13
COc1ccc(S(=O)(=O)N(C)C[C@@H]2Oc3ccc(NS(=O)(=O)c4cn(C)cn4)cc3CC(=O)N([C@@H](C)CO)C[C@@H]2C)cc1	-2	nt	nt	nt
C[C@H]1CN([C@@H](C)CO)C(=O)c2cc(NC(=O)c3ccncc3)ccc2O[C@H]1CN(C)S(=O)(=O)c1ccccc1	0	nt	nt	nt
COc1ccc(-c2nc3c(c(=O)c4ccccc4n3C)c(=O)n2Cc2ccccc2)cc1	nt	0	-1	9
C[C@H](CO)N1C[C@H](C)[C@H](CN(C)C(=O)Nc2cccc3ccccc23)OCCCC[C@H](C)Oc2ccc(NS(=O)(=O)c3ccc(Cl)cc3)cc2C1=O	1	nt	nt	nt
C[C@H]1CN([C@@H](C)CO)C(=O)c2cccc(NS(=O)(=O)c3ccccc3)c2O[C@H]1CN(C)S(=O)(=O)c1ccccc1	1	nt	nt	nt
O=C(N/N=C/c1ccc(C(F)(F)F)cc1)c1ccc(O)cc1	1	-3	0	-10
COc1ccccc1NC(=O)N[C@H]1CC[C@@H](CC(=O)N[C@@H](C)c2ccccc2)O[C@@H]1CO	0	nt	nt	nt
Cc1ccc(-n2nc3c(N4CCC(C(=O)NCc5ccccc5C)CC4)nnc(C)c3c2C)cc1	nt	9.6*	nt	10
Cc1ccc(CN(C)C(=O)c2c(C)nn(-c3ccccc3)c2C)cc1	0	0	-1	3
CCCCCCCCCCOC(=O)Cn1c(COc2ccccc2C)[n+](C)c2ccccc21	nt	49*	nt	3
Cc1ccc(NC(=O)COC(=O)CCC2CCCC2)c(Br)c1	9.4*	4	-2	-2
C[C@H]1CN([C@@H](C)CO)C(=O)c2cc(C#Cc3ccccc3F)cnc2O[C@H]1CN(C)C(=O)Cc1cccnc1	0	nt	nt	nt
N#C[C@H]1[C@H](c2ccc(C3=CCCCC3)cc2)[C@@H](CO)N1C(=O)NC1CCCCC1	10*	nt	nt	nt
Cc1ccc(NC(=O)C(=O)NC(C)C2COc3ccccc3O2)cc1 (configuration not stated)	nt	11*	0	-3
COCC(=O)N1CC2(CCN(Cc3ccccc3)CC2)c2c([nH]c3cc(OC)ccc23)[C@H]1CO	13*	nt	nt	nt
CC(C)(C)c1ccc(/C=C/C(=O)c2ccc(NC3=NCCCS3)cc2)cc1	8.3*	-1	1	19
CCNC(=O)C[C@@H]1C=C[C@@H](NC(=O)NC2CCCCC2)[C@H](CO)O1	8.8*	nt	nt	nt
CN1C(=O)c2cc(NC(=O)C3CC3)ccc2OC[C@H]2O[C@@H](CC(=O)O)CC[C@H]21	-1	nt	nt	nt
Cc1cccc(NS(=O)(=O)c2ccc3nc(-c4ccccc4)[nH]c3c2)c1C	nt	9.0*	-6	-1
N#C/C(=C\c1ccco1)c1nc2ccccc2s1	nt	4	6	6
CCCC#Cc1ccc2c(c1)O[C@H](CN(C)CC1CCOCC1)[C@H](C)CN([C@@H](C)CO)S2(=O)=O	3	nt	nt	nt
COc1ccc(Cn2c(-c3ccc(C)cc3)nc3c(c(=O)c4ccccc4n3C)c2=O)cc1	nt	9.2*	-3	15

Assay outcomes as filed in PubChem.
